Activity calls are given as the source filed them. The rule behind the calls is not given here.
How the values were obtained:
A549 [1] = assay: Inhibition of ERK phosphorylation in human A549 cells at 3 uM after 3 to 24 hrs by Western blot analysis; type: cell-based
Summary of the method: (§1)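 A549 cells exposed to 3 μM for 3, 6, 12 or 24 h. Lysate protein (30 μg) run on 12% SDS-PAGE and blotted to nitrocellulose. Membranes blocked in 5% skim milk, primary antibodies at 4°C overnight, then HRP anti-IgG secondary for 1 h at room temperature. β-actin was the internal control. Bands quantified by densitometry; three independent experiments, mean ± SD.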

A549 [2] = assay: Cell cycle arrest in human A549 cells assessed as accumulation of cells at G1 phase at 3 uM after 12 hrs by propidium iodide staining-based flow cytometric analysis (reference value: 57.65%); type: functional
[3] = target: c-Jun N-terminal kinase, JNK (Homo sapiens) (UniProt P45983+P53779+P45984); assay: Activation of JNK phosphorylation in human A549 cells at 3 uM after 3 to 24 hrs by Western blot analysis; type: cell-based
Summary of the method: (§2)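 A549 cells exposed to 3 μM for 3, 6, 12 or 24 h; where NAC is used, 10 mM NAC is added 30 min before 24 h treatment. Lysate protein (30 μg) is run on 12% SDS-PAGE, blotted to nitrocellulose, blocked in 5% milk, primary antibody overnight at 4°C, then HRP anti-IgG. β-actin loading control; densitometry; three independent experiments, mean ± SD.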

A549 [4] = assay: Induction of apoptosis in human A549 cells assessed as late apoptotic cells at 3 uM after 12 hrs by Annexin V-FITC/propidium iodide staining-based flow cytometric analysis (reference value: 4.52%); type: functional
A549 [5] = assay: Induction of ROS generation in human A549 cells assessed as intracellular ROS level at 3 uM after 24 hrs by DCFH-DA staining-based flow cytometric analysis (reference value: 51.8%); type: functional
Summary of the method: (§3)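 A549 cells loaded with DCFH-DA (10 μM per legend) for 30 min, then exposed to 3 μM at 37°C for 3, 6, 12 or 24 h. After two PBS washes, intracellular fluorescence is quantified by flow cytometry. Three independent experiments, mean ± SD.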

A549 [6] = assay: Induction of apoptosis in human A549 cells assessed as cell shrinkage at 3 uM by Annexin V-FITC/propidium iodide staining-based flow cytometric analysis; type: functional; conditions: TDE = time-dependent effect
A549 [7] = assay: Induction of apoptosis in human A549 cells assessed as apoptotic morphological changes at 3 uM by Annexin V-FITC/propidium iodide staining-based flow cytometric analysis; type: functional, cell-based; conditions: TDE = time-dependent effect
A549 [8] = assay: Cell cycle arrest in human A549 cells assessed as accumulation of cells at G2 phase at 3 uM after 12 hrs by propidium iodide staining-based flow cytometric analysis (reference value: 24.02%); type: functional
[9] = target: RAC-alpha serine/threonine-protein kinase (Homo sapiens) (UniProt P31749); assay: Modulation of AKT in human A549 cells assessed as decrease in cyclinD1 levels measured after 24 hrs in presence of Akt inhibitor-LY10249 by Western blot analysis; type: cell-based
Summary of the method: (§4)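 A549 cells pre-incubated for 30 min with 12.1 μM kinase inhibitor: SB203580 (p38), SP600125 (JNK), FR180204 (ERK) or LY10249 (Akt). Compound treatment followed for 24 h. Lysates (30 μg protein) analysed by 12% SDS-PAGE and nitrocellulose immunoblot with HRP detection. Three independent experiments, mean ± SD.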

A549 [10] = assay: Cell cycle arrest in human A549 cells assessed as decrease in CDK4/6 levels at 3 uM by Western blot analysis; type: functional, cell-based; conditions: TDE = time-dependent effect; summary of the method: as §2
A549 [11] = assay: Cell cycle arrest in human A549 cells assessed as decrease in cyclinD1/E levels at 3 uM by Western blot analysis; type: functional, cell-based; conditions: TDE = time-dependent effect; summary of the method: as §2
A549 [12] = assay: Inhibition of ERK in human A549 cells assessed as decrease in STAT3 phosphorylation at 3 uM after 3 to 24 hrs by Western blot analysis; type: cell-based; summary of the method: as §1
A549 [13] = assay: Induction of apoptosis in human A549 cells assessed as decrease in Bcl-2 expression at 3 uM after 24 hrs by Western blot analysis; type: functional, cell-based; summary of the method: as §2
A549 [14] = assay: Cell cycle arrest in human A549 cells assessed as accumulation of cells at S phase at 3 uM after 24 hrs by propidium iodide staining-based flow cytometric analysis (reference value: 13.85%); type: functional
A549 [15] = assay: Modulation of ERK in human A549 cells assessed as increase in cleaved caspase-3 measured after 24 hrs in presence of ERK inhibitor-FR180204 by Western blot analysis; type: cell-based; summary of the method: as §4
A549 [16] = assay: Induction of apoptosis in human A549 cells assessed as early apoptotic cells at 3 uM after 24 hrs by Annexin V-FITC/propidium iodide staining-based flow cytometric analysis (reference value: 2.73%); type: functional
A549 [17] = assay: Modulation of ERK in human A549 cells assessed as decrease in STAT3 phosphorylation measured after 24 hrs in presence of ERK inhibitor FR180204 by Western blot analysis; type: cell-based
A549 [18] = assay: Induction of apoptosis in human A549 cells assessed as increase in cleaved PARP expression at 3 uM by Western blot analysis; type: functional, cell-based; conditions: TDE = time-dependent effect; summary of the method: as §2
A549 [19] = assay: Induction of apoptosis in human A549 cells assessed as late apoptotic cells at 3 uM after 6 hrs by Annexin V-FITC/propidium iodide staining-based flow cytometric analysis (reference value: 4.52%); type: functional
[20] = target: RAC-alpha serine/threonine-protein kinase (Homo sapiens) (UniProt P31749); assay: Inhibition of AKT phosphorylation in human A549 cells at 3 uM measured after 24 hrs in presence of NAC by Western blot analysis; type: cell-based
Summary of the method: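 A549 cells pretreated with 10 mM NAC for 30 min, then exposed to compound for 24 h. Lysate protein (30 μg) resolved on 12% SDS-PAGE and transferred to nitrocellulose. Probed with primary antibodies overnight at 4°C, then HRP secondary. Band densities from three independent experiments, mean ± SD.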

A549 [21] = assay: Induction of apoptosis in human A549 cells assessed as early apoptotic cells at 3 uM after 6 hrs by Annexin V-FITC/propidium iodide staining-based flow cytometric analysis (reference value: 2.73%); type: functional
A549 [22] = assay: Cell cycle arrest in human A549 cells assessed as accumulation of cells at S phase at 3 uM after 12 hrs by propidium iodide staining-based flow cytometric analysis (reference value: 13.85%); type: functional
A549 [23] = assay: Induction of ROS generation in human A549 cells at 3 uM by DCFH-DA staining-based flow cytometric analysis; type: functional, cell-based; conditions: TDE = time-dependent effect; summary of the method: as §3
A549 [24] = assay: Induction of apoptosis in human A549 cells assessed as late apoptotic cells at 3 uM after 24 hrs by Annexin V-FITC/propidium iodide staining-based flow cytometric analysis (reference value: 4.52%); type: functional
A549 [25] = assay: Cell cycle arrest in human A549 cells assessed as accumulation of cells at G2 phase at 3 uM after 3 hrs by propidium iodide staining-based flow cytometric analysis (reference value: 24.02%); type: functional
A549 [26] = assay: Induction of apoptosis in human A549 cells assessed as increase in Bad levels at 3 uM after 24 hrs by Western blot analysis; type: functional, cell-based; summary of the method: as §2
A549 [27] = assay: Induction of apoptosis in human A549 cells assessed as early apoptotic cells at 3 uM in presence of NAC by Annexin V-FITC/propidium iodide staining-based flow cytometric analysis (reference value: 5.31%); type: functional
A549 [28] = assay: Induction of apoptosis in human A549 cells assessed as late apoptotic cells at 3 uM in presence of NAC by Annexin V-FITC/propidium iodide staining-based flow cytometric analysis (reference value: 0.22%); type: functional

Chain of RAC-alpha serine/threonine-protein kinase (Homo sapiens) (P31749 whole entry): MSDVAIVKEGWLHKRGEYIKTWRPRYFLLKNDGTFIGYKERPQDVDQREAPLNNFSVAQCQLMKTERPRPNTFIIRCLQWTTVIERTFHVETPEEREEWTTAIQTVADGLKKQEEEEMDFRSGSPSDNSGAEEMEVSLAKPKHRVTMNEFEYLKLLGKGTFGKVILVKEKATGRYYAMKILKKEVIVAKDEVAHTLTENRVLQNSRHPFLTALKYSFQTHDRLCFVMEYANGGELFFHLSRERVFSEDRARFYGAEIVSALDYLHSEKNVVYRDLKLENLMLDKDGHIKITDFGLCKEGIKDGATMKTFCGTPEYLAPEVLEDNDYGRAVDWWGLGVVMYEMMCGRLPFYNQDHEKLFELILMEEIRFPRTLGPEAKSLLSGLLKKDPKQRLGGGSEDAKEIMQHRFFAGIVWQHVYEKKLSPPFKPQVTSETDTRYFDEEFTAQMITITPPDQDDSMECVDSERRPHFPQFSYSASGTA

Row | SMILES | inhibition (A549 [1]) | Activity (A549 [2]) [%] | Activity [3] | Activity (A549 [4]) [%] | Activity (A549 [5]) [%] | Activity (A549 [6]) | Activity (A549 [7]) | Activity (A549 [8]) [%] | Activity [9] | Activity (A549 [10]) | Activity (A549 [11]) | inhibition (A549 [12]) | Activity (A549 [13]) | Activity (A549 [14]) [%] | Activity (A549 [15]) | Activity (A549 [16]) | Activity (A549 [17]) | Activity (A549 [18]) | Activity (A549 [19]) [%] | inhibition [20] | also measured
1 | CCCS(=O)(=O)C12OC1C(=O)c1c(OC)ccc(OC)c1C2=O (stereo unspecified) | Active | 69 | Active | 0.2 | 76.35 | Tde | Tde | 17.49 | Active | Tde | Tde | Active | Active | 7.41 | Active | 48.76% | Active | Tde | 7.11 | inactive | Activity (A549 [21]): 16.31%; Activity (A549 [22]): 9.06%; Activity (A549 [23]): Tde; Activity (A549 [24]): 6.31 - 8.05%; Activity (A549 [25]): 23.47%; Activity (A549 [26]): Active; Activity (A549 [27]): 17.94%; Activity (A549 [28]): 2.67%
2 | CCCCCCCCCS(=O)(=O)C12OC1C(=O)c1c(OC)ccc(OC)c1C2=O (stereo unspecified) | Active | 68.84 | Active | 7.87 | 70.81 | Tde | Tde | 20.99 | Active | Tde | Tde | Active | Active | 6.03 | Active | 24.66 - 30.02% | Active | Tde | 6.43 | inactive | Activity (A549 [21]): 14.47%; Activity (A549 [22]): 7.18%; Activity (A549 [23]): Tde; Activity (A549 [24]): 1.89 - 12.93%; Activity (A549 [25]): 26.58%; Activity (A549 [26]): Active; Activity (A549 [27]): 15.06%; Activity (A549 [28]): 3.03%
